# Test results from ChEMBL document CHEMBL3091376, “Design, synthesis and in vitro anticancer evaluation of 4,6-diamino-1,3,5-triazine-2-carbohydrazides and -carboxamides” (Bioorg Med Chem Lett, 2013).
# Counter-ions that a name gives are not always drawn. Peptide text beside a SMILES is read from it. * marks the point of attachment. Cbz = O=C(OCc1ccccc1)*
# How the values were obtained:
# MCF7 = test: Growth inhibition of human MCF7 cells after 72 hrs by CellTiter-Blue assay; type: functional, cell-based; conditions: MCF7, 72 h
# Method in brief: (§1)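 CellTiter-Blue viability assay after 72 h exposure to test compound. IC50 (μM) reported as the mean of triplicates with standard deviation. Some values are approximate owing to low solubility in medium.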
# MDA-MB-231 = test: Growth inhibition of human MDA-MB-231 cells after 72 hrs by CellTiter-Blue assay; type: functional, cell-based; conditions: MDA-MB-231, 72 h; method in brief: as §1
# [1] = Growth inhibition of human MCF10A cells after 72 hrs by CellTiter-Blue assay; type: cell-based; conditions: MCF-10A; method in brief: as §1
Structure (SMILES),IC50 (MCF7) [nM],IC50 (MDA-MB-231) [nM],IC50 [1] [nM]
CC(C)C[C@@H](C=O)NC(=O)[C@H](CC(C)C)NC(=O)[C@H](CC(C)C)NC(=O)OCc1ccccc1 [MG-132] (Cbz-Leu-Leu-Leu-aldehyde),130,180,290
COc1cccc2c1C(=O)c1c(O)c3c(c(O)c1C2=O)C[C@@](O)(C(=O)CO)C[C@@H]3O[C@H]1C[C@H](N)[C@H](O)[C@H](C)O1 [DOXORUBICIN HYDROCHLORIDE],,,1110
